Reference: ChEMBL document CHEMBL1137816, “New polyhydroxylated pyrrolidine, piperidine, and pyrrolizidine alkaloids from Scilla sibirica” (J Nat Prod, 2002)
Activity calls are given as the source filed them. The calls are words filed in the database; no cut-off is given here.

Columns and labels:
[1] = Inhibition of rice alpha-glucosidase assessed as D-glucose release after 10 mins by Glucose B-test; parameters: species or system Oryza sativa
How it was run: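 Rice enzyme with maltose as substrate at the enzyme's optimum pH. Incubation with inhibitor ran 10 min at 37 °C. Released D-glucose determined colorimetrically with a glucose test kit.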

Beta-galactosidase = target: T1, Beta-galactosidase (Bos taurus, UniProt Q58D55); test: Inhibition of bovine liver beta-galactosidase assessed as p-nitrophenol release after 30 mins by spectrophotometry
T1 sequence (Q58D55 whole entry): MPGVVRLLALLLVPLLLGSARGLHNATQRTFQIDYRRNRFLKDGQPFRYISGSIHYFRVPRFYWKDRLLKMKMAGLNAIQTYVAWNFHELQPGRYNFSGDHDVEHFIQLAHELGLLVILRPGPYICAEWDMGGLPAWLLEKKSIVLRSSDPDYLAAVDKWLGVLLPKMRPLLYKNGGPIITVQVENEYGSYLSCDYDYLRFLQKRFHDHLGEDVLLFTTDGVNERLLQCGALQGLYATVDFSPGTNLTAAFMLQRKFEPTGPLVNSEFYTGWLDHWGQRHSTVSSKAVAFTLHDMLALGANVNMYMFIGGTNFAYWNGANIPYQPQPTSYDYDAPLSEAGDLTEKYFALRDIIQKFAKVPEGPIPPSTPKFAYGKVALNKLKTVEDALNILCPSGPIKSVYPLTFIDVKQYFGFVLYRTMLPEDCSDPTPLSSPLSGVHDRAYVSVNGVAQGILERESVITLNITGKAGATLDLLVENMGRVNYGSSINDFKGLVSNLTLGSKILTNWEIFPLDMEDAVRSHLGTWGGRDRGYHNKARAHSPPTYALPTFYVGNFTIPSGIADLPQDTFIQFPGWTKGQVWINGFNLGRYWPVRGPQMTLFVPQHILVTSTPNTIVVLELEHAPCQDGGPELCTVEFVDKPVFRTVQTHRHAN
How it was run: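 Bovine liver enzyme at pH 6.8 with the appropriate p-nitrophenyl glycoside. Incubated with inhibitor 30 min at 37 °C, quenched with 400 mM Na2CO3, and released p-nitrophenol read at 400 nm.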

[2] = Inhibition of Penicillium decumbens alpha-L-rhamnosidase assessed as p-nitrophenol release after 30 mins by spectrophotometry
How it was run: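 Penicillium decumbens enzyme assayed at pH 4.5 with the appropriate p-nitrophenyl glycoside. Substrate, diluted enzyme and inhibitor were incubated 30 min at 37 °C, then stopped with 400 mM Na2CO3. Released p-nitrophenol was read at 400 nm.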

[3] = target: T2, Beta-mannosidase (Rattus norvegicus) (UniProt Q4FZV0); test: Inhibition of rat epididymis beta-mannosidase assessed as p-nitrophenol release at 1000 uM after 30 mins by spectrophotometry
T2 sequence (whole entry): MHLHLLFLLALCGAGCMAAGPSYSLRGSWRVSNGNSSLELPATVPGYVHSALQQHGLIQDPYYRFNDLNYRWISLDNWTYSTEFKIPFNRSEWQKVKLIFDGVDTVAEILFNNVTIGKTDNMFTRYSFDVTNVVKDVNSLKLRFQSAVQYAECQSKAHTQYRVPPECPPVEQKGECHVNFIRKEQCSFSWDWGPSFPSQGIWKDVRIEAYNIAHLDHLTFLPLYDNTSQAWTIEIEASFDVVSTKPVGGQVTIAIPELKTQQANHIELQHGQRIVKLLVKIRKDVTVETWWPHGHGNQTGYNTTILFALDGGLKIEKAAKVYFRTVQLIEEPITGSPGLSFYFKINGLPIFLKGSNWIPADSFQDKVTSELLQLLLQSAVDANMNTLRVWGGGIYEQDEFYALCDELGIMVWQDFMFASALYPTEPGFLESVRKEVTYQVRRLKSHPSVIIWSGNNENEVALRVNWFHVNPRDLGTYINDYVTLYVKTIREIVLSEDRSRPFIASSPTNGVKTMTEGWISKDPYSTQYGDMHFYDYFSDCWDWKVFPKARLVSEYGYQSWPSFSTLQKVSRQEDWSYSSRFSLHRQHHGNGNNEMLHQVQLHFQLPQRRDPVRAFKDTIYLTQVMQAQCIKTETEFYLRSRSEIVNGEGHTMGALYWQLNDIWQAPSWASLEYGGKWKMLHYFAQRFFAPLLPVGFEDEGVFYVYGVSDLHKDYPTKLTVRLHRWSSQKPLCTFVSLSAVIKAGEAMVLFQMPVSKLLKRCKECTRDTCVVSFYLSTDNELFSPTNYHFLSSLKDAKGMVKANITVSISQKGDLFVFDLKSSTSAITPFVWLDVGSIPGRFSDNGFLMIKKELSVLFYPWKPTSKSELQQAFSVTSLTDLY
How it was run: (§1)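 p-Nitrophenyl glycoside substrates: Penicillium decumbens α-L-rhamnosidase at pH 4.5, bovine epididymis α-L-fucosidase at pH 5.5, bovine liver β-galactosidase at pH 6.8. β-Mannosidase came from rat epididymal fluid purified from epididymis, with p-nitrophenyl-β-D-mannoside at pH 5.2. Enzyme, substrate and inhibitor were incubated 30 min at 37 °C. The reaction was stopped with 400 mM Na2CO3, and p-nitrophenol was read at 400 nm.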

[4] = target: T3, Tissue alpha-L-fucosidase (Bos taurus) (UniProt Q2KIM0); test: Inhibition of bovine epididymis alpha-L-fucosidase assessed as p-nitrophenol release at 1000 uM after 30 mins by spectrophotometry; how it was run: as §1
T3 sequence (whole entry): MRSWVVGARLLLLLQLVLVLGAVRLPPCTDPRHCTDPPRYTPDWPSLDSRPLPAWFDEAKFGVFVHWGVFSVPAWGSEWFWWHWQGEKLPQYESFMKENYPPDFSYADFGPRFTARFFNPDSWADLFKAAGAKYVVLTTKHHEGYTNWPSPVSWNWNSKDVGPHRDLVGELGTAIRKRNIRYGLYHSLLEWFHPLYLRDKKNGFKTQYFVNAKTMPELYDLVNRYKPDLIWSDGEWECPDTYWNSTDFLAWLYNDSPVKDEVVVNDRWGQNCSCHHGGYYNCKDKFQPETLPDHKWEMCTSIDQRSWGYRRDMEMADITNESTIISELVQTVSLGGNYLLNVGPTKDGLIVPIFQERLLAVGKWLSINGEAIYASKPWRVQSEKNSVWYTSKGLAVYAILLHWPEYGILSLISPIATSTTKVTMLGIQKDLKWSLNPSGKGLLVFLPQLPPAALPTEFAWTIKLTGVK

[5] = target: Oligo-1,6-glucosidase IMA1 (Saccharomyces cerevisiae S288c) (UniProt P53051); test: Inhibition of yeast alpha-glucosidase assessed as p-nitrophenol release at 1000 uM after 30 mins measured spectrometrically at 400 nm
[6] = target: Lysosomal alpha-glucosidase (Rattus norvegicus, UniProt Q6P7A9); test: Inhibition of rat liver lysosome alpha-glucosidase assessed as p-nitrophenol release after 30 mins measured spectrometrically at 400 nm
[7] = target: T4, Tissue alpha-L-fucosidase (Bos taurus, UniProt Q2KIM0); test: Inhibition of bovine epididymis alpha-L-fucosidase assessed as p-nitrophenol release after 30 mins by spectrophotometry
T4 sequence (Q2KIM0 whole entry): T3 sequence (whole entry)
How it was run: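 Enzyme from bovine epididymis, run at pH 5.5 with the appropriate p-nitrophenyl glycoside substrate. Enzyme, substrate and inhibitor incubated together 30 min at 37 °C. Reaction stopped by adding 400 mM Na2CO3; p-nitrophenol measured spectrometrically at 400 nm.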

[8] = target: T5, Beta-galactosidase (Bos taurus) (UniProt Q58D55); test: Inhibition of bovine liver beta-galactosidase assessed as p-nitrophenol release at 1000 uM after 30 mins by spectrophotometry; how it was run: as §1
T5 sequence (whole entry): T1 sequence (Q58D55 whole entry)

Penicillium decumbens = test: Inhibition of Penicillium decumbens alpha-L-rhamnosidase assessed as p-nitrophenol release at 1000 uM by spectrophotometry; how it was run: as §1
[9] = Inhibition of rat intestinal amyloglucosidase
Oryza sativa = test: Inhibition of rice alpha-glucosidase assessed as D-glucose release at 1000 uM after 10 mins by Glucose B-test
How it was run: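 Rice α-glucosidase was assayed with maltose as substrate at the enzyme's optimum pH. Incubation with inhibitor was 10 min at 37 °C. Released D-glucose was determined colorimetrically by Glucose B-test.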

[10] = target: Oligo-1,6-glucosidase IMA1 (Saccharomyces cerevisiae S288c) (UniProt P53051); test: Inhibition of yeast alpha-glucosidase assessed as D-glucose release at 1000 uM after 30 mins by Glucose B-test
[11] = target: Lysosomal alpha-glucosidase (Rattus norvegicus) (UniProt Q6P7A9); test: Inhibition of rat intestinal maltase assessed as D-glucose release at 1000 uM after 30 mins by Glucose B-test
How it was run: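 Brush border membranes from rat small intestine served as the enzyme source, with maltose substrate at pH 5.8. Incubation with inhibitor was 30 min at 37 °C. Released D-glucose was measured colorimetrically by Glucose B-test.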

[12] = target: Lysosomal alpha-glucosidase (Rattus norvegicus) (UniProt Q6P7A9); test: Inhibition of rat liver lysosome alpha-glucosidase assessed as D-glucose release at 1000 uM after 30 mins by Glucose B-test
[13] = target: Lactase/phlorizin hydrolase (Rattus norvegicus, UniProt Q02401); test: Inhibition of rat intestinal lactase assessed as p-nitrophenol release after 30 mins by spectrophotometry
Sequence of Lactase/phlorizin hydrolase (Q02401 868-1928 limits assumed): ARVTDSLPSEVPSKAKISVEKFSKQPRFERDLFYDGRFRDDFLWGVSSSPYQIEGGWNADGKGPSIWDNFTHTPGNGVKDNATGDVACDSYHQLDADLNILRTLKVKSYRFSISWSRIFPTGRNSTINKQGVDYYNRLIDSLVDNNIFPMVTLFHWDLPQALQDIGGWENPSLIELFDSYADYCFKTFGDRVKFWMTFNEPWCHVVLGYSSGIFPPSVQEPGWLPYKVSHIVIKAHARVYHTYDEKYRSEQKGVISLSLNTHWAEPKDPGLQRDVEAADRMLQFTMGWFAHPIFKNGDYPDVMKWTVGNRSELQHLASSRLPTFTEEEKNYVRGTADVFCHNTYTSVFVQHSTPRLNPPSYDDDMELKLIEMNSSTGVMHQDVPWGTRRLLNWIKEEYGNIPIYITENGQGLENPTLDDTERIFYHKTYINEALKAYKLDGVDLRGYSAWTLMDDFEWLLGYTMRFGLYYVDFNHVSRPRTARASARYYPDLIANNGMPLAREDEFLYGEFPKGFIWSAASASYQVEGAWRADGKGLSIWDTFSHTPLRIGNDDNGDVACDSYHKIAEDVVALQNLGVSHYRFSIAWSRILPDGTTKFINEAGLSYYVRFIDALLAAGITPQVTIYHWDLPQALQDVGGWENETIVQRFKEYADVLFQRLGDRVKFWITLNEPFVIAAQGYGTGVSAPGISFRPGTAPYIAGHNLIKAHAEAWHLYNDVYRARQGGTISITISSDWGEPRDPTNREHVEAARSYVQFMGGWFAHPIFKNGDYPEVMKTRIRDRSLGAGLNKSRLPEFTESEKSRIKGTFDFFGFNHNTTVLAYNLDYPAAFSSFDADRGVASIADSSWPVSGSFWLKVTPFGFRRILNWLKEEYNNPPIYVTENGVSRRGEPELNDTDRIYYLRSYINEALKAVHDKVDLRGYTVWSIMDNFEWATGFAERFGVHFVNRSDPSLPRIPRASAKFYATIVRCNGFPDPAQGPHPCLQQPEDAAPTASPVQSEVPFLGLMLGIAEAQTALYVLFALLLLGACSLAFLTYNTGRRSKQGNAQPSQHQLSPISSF

Sequence of Lysosomal alpha-glucosidase (Rattus norvegicus) (Q6P7A9 whole entry): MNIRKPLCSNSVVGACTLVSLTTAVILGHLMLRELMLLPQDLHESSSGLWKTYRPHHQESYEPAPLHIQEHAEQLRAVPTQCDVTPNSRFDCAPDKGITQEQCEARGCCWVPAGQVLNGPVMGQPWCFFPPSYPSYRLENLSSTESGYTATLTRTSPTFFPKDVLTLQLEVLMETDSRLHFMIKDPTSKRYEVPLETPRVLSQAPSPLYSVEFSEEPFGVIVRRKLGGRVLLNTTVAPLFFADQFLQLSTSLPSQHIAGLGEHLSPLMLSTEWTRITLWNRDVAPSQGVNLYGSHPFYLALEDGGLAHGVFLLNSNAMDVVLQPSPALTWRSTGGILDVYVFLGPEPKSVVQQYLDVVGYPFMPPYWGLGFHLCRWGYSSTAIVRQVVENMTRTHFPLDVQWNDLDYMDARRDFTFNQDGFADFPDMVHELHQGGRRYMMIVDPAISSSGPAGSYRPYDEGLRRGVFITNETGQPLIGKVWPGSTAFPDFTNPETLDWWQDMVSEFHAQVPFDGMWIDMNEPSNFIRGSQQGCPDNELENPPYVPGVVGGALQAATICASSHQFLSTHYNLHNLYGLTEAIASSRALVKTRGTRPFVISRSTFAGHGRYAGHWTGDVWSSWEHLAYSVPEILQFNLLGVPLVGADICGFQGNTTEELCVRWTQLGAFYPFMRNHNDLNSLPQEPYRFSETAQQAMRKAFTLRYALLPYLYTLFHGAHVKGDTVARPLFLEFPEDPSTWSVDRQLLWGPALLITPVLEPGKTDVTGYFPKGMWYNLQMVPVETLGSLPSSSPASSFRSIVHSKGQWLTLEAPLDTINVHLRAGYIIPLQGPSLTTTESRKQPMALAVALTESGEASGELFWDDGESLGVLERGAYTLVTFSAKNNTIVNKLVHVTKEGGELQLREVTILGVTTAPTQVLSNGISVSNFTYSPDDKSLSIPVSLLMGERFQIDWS
Sequence of Oligo-1,6-glucosidase IMA1 (Saccharomyces cerevisiae S288c) (P53051 whole entry): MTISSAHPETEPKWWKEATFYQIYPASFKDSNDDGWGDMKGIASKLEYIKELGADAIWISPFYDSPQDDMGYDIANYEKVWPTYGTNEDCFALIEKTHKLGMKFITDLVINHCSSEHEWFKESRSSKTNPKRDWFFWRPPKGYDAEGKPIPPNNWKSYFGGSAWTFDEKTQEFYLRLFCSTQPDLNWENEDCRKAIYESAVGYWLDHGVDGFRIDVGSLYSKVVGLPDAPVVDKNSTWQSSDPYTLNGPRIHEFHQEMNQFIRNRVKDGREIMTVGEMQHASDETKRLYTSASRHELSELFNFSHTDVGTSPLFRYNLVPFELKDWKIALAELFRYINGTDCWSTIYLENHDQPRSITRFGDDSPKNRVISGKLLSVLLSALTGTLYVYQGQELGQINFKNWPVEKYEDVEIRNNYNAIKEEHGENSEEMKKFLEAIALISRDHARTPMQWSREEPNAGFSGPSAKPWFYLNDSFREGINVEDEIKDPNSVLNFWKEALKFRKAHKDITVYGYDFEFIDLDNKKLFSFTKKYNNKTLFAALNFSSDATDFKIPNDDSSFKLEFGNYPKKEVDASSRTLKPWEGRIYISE
Sequence of Lysosomal alpha-glucosidase (Q6P7A9 whole entry): as the sequence (Q6P7A9 whole entry) above

IC50 [1] [µM]	IC50 (Beta-galactosidase) [µM]	IC50 [2] [µM]	inhibition [3] [%]	inhibition [4] [%]	inhibition [5] [%]	IC50 [6] [µM]	SMILES	IC50 [7] [µM]	Activity [8]	Activity [4]	Activity (Penicillium decumbens)	IC50 [9] [µM]	Activity (Oryza sativa)	Activity [10]	Activity [11]	Activity [12]	IC50 [13] [µM]
8	260	94	< 50	< 50	< 50	19	C[C@H]1N[C@H](CO)[C@@H](O)[C@H](O)[C@H]1O	–	–	–	–	–	–	–	–	–	–
–	–	–	–	–	–	–	C[C@@H]1C[C@H](O)[C@@H]2[C@@H](O)[C@H](O)[C@@H](CO)N21 (relative stereo) [HYACINTHACINE B4]	23	inactive	inactive	inactive	89	inactive	inactive	inactive	inactive	–
–	–	–	–	–	–	–	C[C@@H]1C[C@@H](O)[C@@H]2[C@H](O)[C@H](O)[C@@H](CO)N21 [HYACINTHACINE B3]	–	inactive	inactive	inactive	51	inactive	inactive	inactive	inactive	18
